“Also recorded” adds a separate entry of the source.
Legend:
[1] = target: T1, hV2R[L^83Q] (Homo sapiens, UniProt P30518, L83Q); test: hV2R[L^83Q] pharmacoperone assay; format: cell-based; details: for LOPAC Screen Average % Response +/- Std Dev: single concentration of 6 μM (0.4% DMSO), SR121463 as positive control, -Dox
[2] = test system: hV2R[L^83Q] cells in the presence of doxycycline; test: counter screen: same hV2R[L^83Q] HeLa cells incubated with doxycycline 36 hours; format: cell-based; details: Homo sapiens, read-out: EC50 (μM) +Dox
Summary of the method: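 HeLa line expressing hV2R[L83Q] under a tetracycline-regulated (TET-off) transactivator. Cells are pretreated with compound, challenged with an EC100 dose of vasopressin, lysed, and cAMP is read by cAMP-Glo luminescence. […] The −Dox run expresses the mutant. The +Dox counter screen adds doxycycline 36 hours before assay, shutting off mutant expression.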

[3] = test system: GnRHR[E^90K]; details: mouse, in vivo; cited from earlier work
[4] = target: T1, hV2R[L^83Q]; details: pre-treatment with 100 nM, absence of Dox, 384-well; cited from earlier work

| LOPAC Screen Average % Response +/- Std Dev [1] | SMILES | EC50 [2] | also measured |
| --- | --- | --- | --- |
| 104+/−0% | C=C[C@@]1(C)CC(=O)[C@]2(O)[C@@]3(C)[C@@H](O)CCC(C)(C)[C@@H]3[C@H](O)[C@H](OC(C)=O)[C@@]2(C)O1 [Forskolin] | 0.59 µM |  |
| 74+/−2% | Cc1ccccc1N1CCN(S(=O)(=O)C[C@]23CC[C@H](C[C@@H]2NC(=O)[C@@H](N)CCS(C)(=O)=O)C3(C)C)CC1 [L-368,899] |  |  |

The next lines start with the compound.

| SMILES | LOPAC Screen Average % Response +/- Std Dev [1] | EC50 [2] | also measured |
| --- | --- | --- | --- |
| Cc1cc(C)cc(-c2[nH]c3ccc(C(C)(C)C(=O)N4CC5CCC4CC5)cc3c2[C@H](C)CNCCc2ccncc2)c1 [IN3, (2S)-2-[5-[2-(2-azabicyclo[2.2.2]oct-2-yl)-1,1-dimethyl-2-oxoethyl]-2-(3,5-dimethylphenyl)-1H-indol-3-yl]-N-(2-pyridin-4-ylethyl)propan-1-amine] |  |  | testis weight / size [3]: increased testis size; also recorded: markedly increased |
| O=C1c2c(O)ccc(O)c2C(=O)c2c(NCCNCCO)ccc(NCCNCCO)c21 [Mitoxantrone] |  | > 25 µM |  |
| CCOc1ccc2c(c1)C1(CCC(OCCN3CCOCC3)CC1)C(=O)N2S(=O)(=O)c1ccc(C(=O)NC(C)(C)C)cc1OC (stereo not shown) [SR121463] |  |  | signal-to-background ratio (S/B) ([1]; -Dox assay, n=4): ~7; cAMP response to vasopressin challenge after pharmacoperone pre-treatment [4]: robust cAMP response |

— article PMC4047138 (Pharmacological research : the official journal of the …, 2013)
